Some results are limits rather than exact numbers.

The values below come from ChEMBL document CHEMBL1136659, “Benzamide derivatives as blockers of Kv1.3 ion channel” (Bioorg Med Chem Lett, 2003).

Assay [1] is described as follows: Inhibition of DiTc binding to Kv1.x channel in human brain membranes. Format: cell membranes, Membrane. The method in brief:
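Displacement of diTC (C20-C29 ditritio-correolide) binding to human brain membranes carrying Kv1.x channels, primarily heteromultimeric Kv1.1/Kv1.2.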

For assay [2], the target named is T1, Potassium voltage-gated channel subfamily A member 3 (Homo sapiens, UniProt P22001). The assay is described as follows: Inhibition of DiTc binding to Kv1.3 channel in human brain membranes. Format: cell membranes, Membrane.
Assay [3] has as its target T1, Potassium voltage-gated channel subfamily A member 3. Kind of assay: Inhibition of [86Rb+] efflux from CHO cells stably transfected with Kv1.3 channel. Format: functional, cell-based.
Assay [4] shares this target. Kind of assay: Inhibition of Kv1.3 ion channel. Measured in the Rb_Kv assay: [86Rb+] efflux from CHO cells stably transfected with Kv1.3 channel. Format: functional, cell-based.

T1 sequence (P22001 whole entry): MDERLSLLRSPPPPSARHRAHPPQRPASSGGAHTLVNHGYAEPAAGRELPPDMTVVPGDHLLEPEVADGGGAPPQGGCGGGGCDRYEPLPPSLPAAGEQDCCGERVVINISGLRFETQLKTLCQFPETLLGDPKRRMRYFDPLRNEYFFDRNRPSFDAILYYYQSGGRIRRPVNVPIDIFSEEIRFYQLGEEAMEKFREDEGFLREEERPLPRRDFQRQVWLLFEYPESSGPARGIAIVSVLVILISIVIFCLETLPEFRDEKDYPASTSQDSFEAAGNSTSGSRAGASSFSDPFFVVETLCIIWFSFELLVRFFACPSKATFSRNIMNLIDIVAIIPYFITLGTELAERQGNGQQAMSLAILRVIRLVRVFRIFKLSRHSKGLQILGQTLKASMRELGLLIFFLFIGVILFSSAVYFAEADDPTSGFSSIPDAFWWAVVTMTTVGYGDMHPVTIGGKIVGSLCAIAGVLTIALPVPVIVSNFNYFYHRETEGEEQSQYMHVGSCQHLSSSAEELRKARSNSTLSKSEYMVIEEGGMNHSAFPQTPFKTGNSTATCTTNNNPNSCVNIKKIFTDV

What is called IC50 is the point on the concentration scale where inhibition reaches its midpoint. With `CNC(=O)O[C@H]1CC[C@@](CNC(=O)c2ccccc2OC)(c2ccccc2)CC1`, the IC50 worked out at 0.033 µM in assay [1], 0.005 µM in assay [2] and 0.058 µM in assay [3].

As for `COCCNC(=O)O[C@H]1CC[C@](CNC(=O)c2ccccc2OC)(c2ccccc2)CC1`, in assay [4], the IC50 turned out to be 0.14 µM. That is a sub-micromolar value.

`C/C=C/C(=O)N[C@H]1CC[C@@](CNC(=O)c2ccccc2OC)(c2ccccc2)CC1` had an IC50 in assay [4] of 0.44 µM. Against the preceding molecule, the IC50 is about 3.1-fold higher.

In assay [4], `COc1ccccc1C(=O)NC[C@]1(c2ccccc2)CC[C@@H](OC(=O)NCc2ccccc2)CC1` had an IC50 of 1.7 µM.

For `C=CCNC(=O)O[C@H]1CC[C@@](CNC(=O)c2cccnc2OC)(c2ccccc2)CC1`, in assay [4], the 50% inhibitory concentration (IC50) is 0.325 µM.

Consider `COc1ccccc1C(=O)NCC1CCCCC1`, for which the IC50 in assay [4] is > 30 µM.

As to `COc1ccccc1C(=O)NC[C@]1(c2ccccc2)CC[C@H](OC(=O)Nc2ccccc2)CC1`, the IC50 in assay [4] worked out at 0.12 µM.

As for `COc1ccccc1C(=O)NC[C@]1(c2ccccc2)CC[C@H](OC(=O)NCc2ccccc2)CC1`, in assay [4], the IC50 stood at 0.245 µM.

`COc1ccccc1C(=O)NC[C@]1(c2ccccc2)CC[C@@H](NC(=O)CCc2ccccc2)CC1`: the IC50 in assay [4] was determined as 0.57 µM.

On to `C=CCN(CC=C)C(=O)O[C@H]1CC[C@@](CNC(=O)c2ccccc2OC)(c2ccccc2)CC1`, for which the IC50 in assay [4] worked out at 0.84 µM.

In assay [4], `C=CCN(CC=C)C(=O)O[C@H]1CC[C@](CNC(=O)c2ccccc2OC)(c2ccccc2)CC1` had a half-maximal inhibitory concentration (IC50) of 0.205 µM.

`COc1ccccc1C(=O)NC[C@]1(c2ccccc2)CC[C@H](NC(=O)c2ccccc2)CC1` yielded an IC50 in assay [4] of 0.075 µM.

In assay [4], `COc1ccccc1C(=O)NC[C@]1(c2ccccc2)CC[C@@H](NC(=O)SC)CC1` returned an IC50 of 0.15 µM.

As to `CNC(=O)O[C@H]1CC[C@](CNC(=O)c2ccccc2OC)(c2ccccc2)CC1`, the values for the IC50 in assay [1], in assay [2] and in assay [3] were 0.104 µM, 0.099 µM and 0.15 µM, respectively.

`C=CCN(C)C(=O)O[C@H]1CC[C@@](CNC(=O)c2ccccc2OC)(c2ccccc2)CC1`: in assay [4], the IC50 was found to be 0.32 µM.

Take `COc1ccccc1C(=O)NC[C@]1(c2ccccc2)CC[C@H](OC(=O)NCCc2ccccc2)CC1`: the IC50 in assay [4] came out at 0.42 µM. The IC50 values of the last two molecules are within 1.5-fold of each other.

With `COCCCNC(=O)O[C@H]1CC[C@@](CNC(=O)c2ccccc2OC)(c2ccccc2)CC1`, the IC50 in assay [4] came to 0.145 µM. This IC50 is about 2.9-fold lower than that of the molecule before.

`COc1ccccc1C(=O)NC[C@]1(c2ccccc2)CC[C@H](OC(=O)NCCCc2ccccc2)CC1` came in with an IC50 in assay [4] of 0.535 µM.

As to `COc1ccccc1C(=O)NC[C@]1(c2ccccc2)CC[C@@H](OC(=O)Nc2ccccc2)CC1`, the IC50 in assay [4] was > 30 µM.

The molecule `C/C=C/C(=O)N[C@H]1CC[C@](CNC(=O)c2ccccc2OC)(c2ccccc2)CC1` showed an IC50 in assay [4] of 0.1 µM.

In assay [4], `COCCNC(=O)O[C@H]1CC[C@@](CNC(=O)c2ccccc2OC)(c2ccccc2)CC1` had an IC50 of 0.14 µM.

The molecule `COCCCNC(=O)O[C@H]1CC[C@](CNC(=O)c2ccccc2OC)(c2ccccc2)CC1` came in with an IC50 in assay [4] of 0.13 µM.

Turning to `COc1ccccc1C(=O)N(C)CC1(c2ccccc2)CCC(=O)CC1`, the concentration for half-maximal inhibition (IC50) in assay [4] is > 30 µM.

`COc1ccccc1C(=O)NC[C@]1(c2ccccc2)CC[C@H](OC(=O)NCCO)CC1` came in with an IC50 in assay [4] of 0.095 µM.

In turn, `COc1ccccc1C(=O)NC[C@]1(c2ccccc2)CC[C@@H](NC(=O)Cc2ccccc2)CC1` displayed an IC50 in assay [4] of 1.05 µM. This IC50 lies about 11-fold higher than the previous one.

In the case of `COc1ccccc1C(=O)NC[C@]1(c2ccccc2)CC[C@@H](OC(=O)NCCO)CC1`, in assay [4], the IC50 is 0.31 µM.

As for `C=CCN(C)C(=O)N[C@H]1CC[C@](CNC(=O)c2ccccc2OC)(c2ccccc2)CC1`, in assay [4], the midpoint of inhibition, the IC50, lay at 0.195 µM.

In the case of `CCCNC(=O)O[C@H]1CC[C@](CNC(=O)c2ccccc2OC)(c2ccccc2)CC1`, the IC50 in assay [1] is 0.076 µM; in assay [2], 0.079 µM; in assay [3], 0.1 µM.

In turn, `CCCC(=O)N[C@H]1CC[C@@](CNC(=O)c2ccccc2OC)(c2ccccc2)CC1` had an IC50 in assay [4] of 0.2 µM.

`CNc1ccccc1C(=O)NCC1(c2ccccc2)CCC(=O)CC1` returned an IC50 in assay [4] of 0.6 µM.

Consider `C=CCNC(=O)N[C@H]1CC[C@@](CNC(=O)c2ccccc2OC)(c2ccccc2)CC1`, for which the IC50 amounted to 0.12 µM in assay [1], 0.029 µM in assay [2] and 0.15 µM in assay [3].

Molecule `C=CCNC(=O)O[C@H]1CC[C@@](CNC(=O)c2cccc3c2OCC3)(c2ccccc2)CC1` came in with an IC50 in assay [4] of 3.73 µM.

In turn, `C=CCOC(=O)N[C@H]1CC[C@@](CNC(=O)c2ccccc2OC)(c2ccccc2)CC1` yielded a concentration for half-maximal inhibition (IC50) in assay [4] of 0.242 µM.

With `COC(=O)N[C@H]1CC[C@@](CNC(=O)c2ccccc2OC)(c2ccccc2)CC1`, in assay [4], the IC50 amounted to 0.135 µM.

Take `COc1ccccc1C(=O)NCC1(c2ccccc2)CCC(=O)CC1`: 0.2 µM corresponded to half-maximal inhibition in assay [4] (IC50).

In assay [4], `O=C1CCC(CNC(=O)c2cccc(Cl)c2)(c2ccccc2)CC1` gave an IC50 of 30 µM.

In the case of `CCCNC(=O)O[C@H]1CC[C@@](CNC(=O)c2ccccc2OC)(c2ccccc2)CC1`, the figures for the IC50 in assay [1], in assay [2] and in assay [3] were 0.03 µM, 0.005 µM and 0.05 µM, respectively.

Turning to `COc1ccccc1C(=O)NC[C@]1(c2ccccc2)CC[C@@H](NC(=O)c2cccc(Br)c2)CC1`, in assay [4], the IC50 is > 30 µM.

The molecule `C=C(C)CNC(=O)O[C@H]1CC[C@@](CNC(=O)c2ccccc2OC)(c2ccccc2)CC1` gave an IC50 in assay [4] of 0.09 µM.

In the case of `COc1ccccc1C(=O)NC[C@]1(c2ccccc2)CC[C@@H](NC(=O)c2ccc(Br)cc2)CC1`, the IC50 in assay [4] was > 30 µM.

As to `C=CCOC(=O)N[C@H]1CC[C@](CNC(=O)c2ccccc2OC)(c2ccccc2)CC1`, the values for the IC50 in assay [1], in assay [2] and in assay [3] were 0.068 µM, 0.072 µM and 0.09 µM, respectively.

With `C=CCNC(=O)O[C@H]1CC[C@@](CNC(=O)c2ccccc2OC)(c2ccccc2)CC1`, the IC50 was 0.112 µM in assay [1], 0.018 µM in assay [2] and 0.07 µM in assay [3].

In assay [4], `COc1ccccc1C(=O)NC[C@]1(c2ccccc2)CC[C@@H](NC(=O)C=C(C)C)CC1` yielded a half-inhibitory concentration (IC50) of 0.47 µM.

The molecule `C=CCNC(=O)O[C@H]1CC[C@@](CNC(=O)c2cc(Cl)ccc2OC)(c2ccccc2)CC1` gave an IC50 in assay [4] of 0.23 µM.

With `COc1ccccc1C(=O)NC[C@]1(c2ccccc2)CC[C@H](OC(=O)NC(C)C)CC1`, in assay [4], the half-maximal inhibitory concentration (IC50) was 0.13 µM.

With `COc1ccccc1C(=O)NC[C@]1(c2ccccc2)CC[C@H](NC(=O)Cc2ccccc2)CC1`, the IC50 in assay [4] was 0.13 µM. This lies in the sub-micromolar range.

Regarding `COc1ccccc1C(=O)NC[C@]1(c2ccccc2)CC[C@@H](NC(=O)c2ccccc2)CC1`, the IC50 in assay [4] came out at 1.56 µM.

As for `C=CCOC(=O)O[C@H]1CC[C@](CNC(=O)c2ccccc2OC)(c2ccccc2)CC1`, it took 0.23 µM to reach half-maximal inhibition in assay [4] (IC50).

As to `C=CCNC(=O)O[C@H]1CC[C@](CNC(=O)c2ccccc2OC)(c2ccccc2)CC1`, the IC50 in assay [1] was 0.17 µM; in assay [2] it was 0.14 µM; in assay [3] it was 0.13 µM.

In the case of `COc1ccccc1C(=O)N(C)CC1(c2ccccc2)CCNCC1`, in assay [4], the concentration for half-maximal inhibition (IC50) was > 30 µM.

In the case of `C=C(C)CNC(=O)O[C@H]1CC[C@](CNC(=O)c2ccccc2OC)(c2ccccc2)CC1`, the IC50 in assay [4] worked out at 0.12 µM. This lies in the sub-micromolar range.

In assay [4], `COc1ccccc1C(=O)NC[C@]1(c2ccccc2)CC[C@H](NC(=O)CCc2ccccc2)CC1` displayed an IC50 of 0.12 µM.

On to `CCOc1ccccc1C(=O)NCC1(c2ccccc2)CCC(=O)CC1`, for which the IC50 in assay [4] came out at 0.58 µM.

In the case of `C=CCNC(=O)N[C@H]1CC[C@](CNC(=O)c2ccccc2OC)(c2ccccc2)CC1`, the IC50 was determined as 0.125 µM in assay [1], 0.08 µM in assay [2] and 0.14 µM in assay [3].

As to `C=CCNC(=O)O[C@H]1CC[C@@](CNC(=O)c2cccc(Cl)c2OC)(c2ccccc2)CC1`, half-maximal inhibition in assay [4] (IC50) required 8.38 µM.

For `CCC(=O)N[C@H]1CC[C@@](CNC(=O)c2ccccc2OC)(c2ccccc2)CC1`, the IC50 in assay [4] came to 0.21 µM.

`COc1ccccc1S(=O)(=O)NCC1(c2ccccc2)CCC(=O)CC1`: the IC50 in assay [4] was > 30 µM.

Molecule `CCCCNC(=O)O[C@H]1CC[C@@](CNC(=O)c2ccccc2OC)(c2ccccc2)CC1` had an IC50 in assay [4] of 0.09 µM.

The molecule `COc1ccccc1C(=O)NC[C@]1(c2ccccc2)CC[C@@H](NC(=O)c2ccccc2Br)CC1` registered an IC50 in assay [4] of 2.79 µM.

Take `C=CCN(C)C(=O)O[C@H]1CC[C@](CNC(=O)c2ccccc2OC)(c2ccccc2)CC1`: the half-maximal inhibitory concentration (IC50) in assay [4] came to 0.145 µM.

The molecule `C=CCNC(=O)O[C@H]1CC[C@@](CNC(=O)c2cc(F)ccc2O)(c2ccccc2)CC1` yielded an IC50 in assay [4] of 0.14 µM.

`COc1ccccc1C(=O)NC[C@]1(c2ccccc2)CC[C@@H](OC(=O)NC(C)C)CC1` came in with a half-inhibitory concentration (IC50) in assay [4] of 0.075 µM.

Molecule `CCCCNC(=O)O[C@H]1CC[C@](CNC(=O)c2ccccc2OC)(c2ccccc2)CC1` displayed an IC50 in assay [4] of 0.14 µM.

In assay [4], `COc1ccccc1C(=O)NC[C@]1(c2ccccc2)CC[C@@H](NC(C)=O)CC1` showed an IC50 of 0.47 µM.

With `COc1ccc(C(=O)NCC2(c3ccccc3)CCC(=O)CC2)cc1`, in assay [4], the IC50 turned out to be 10 µM.

For the molecule `C=CCNC(=O)O[C@H]1CC[C@@](CNC(=O)c2cccc(Cl)c2O)(c2ccccc2)CC1`, the IC50 in assay [4] is 7.2 µM.

On to `COc1cccc(C(=O)NCC2(c3ccccc3)CCC(=O)CC2)c1`, for which the IC50 in assay [4] was > 30 µM.

As to `O=C1CCC(CNC(=O)c2ccccc2)(c2ccccc2)CC1`, in assay [4], the IC50 was > 30 µM.
